Common to all, as to type: functional
The species entered for test [1] is Rattus norvegicus. In words: Percentage cytochrome P-450 loss from phenobarbital pretreated rats was measured in the presence of oxygen and NADPH after 10 min. In short, it runs like this:
(§1)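 Liver microsomes from phenobarbital-pretreated male Sprague-Dawley rats (1 mg/mL protein) were incubated at 37 °C with 1 mM ethchlorvynol, 1 mM NADPH, 1.5 mM EDTA and 150 mM KCl in […], pH 7.4, under air. The reaction was started with NADPH. Cytochrome P-450 loss was measured spectroscopically. Values are the mean ± SD of three determinations.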

The species entered for test [2] is Rattus norvegicus. The test is described as follows: Percentage cytochrome P-450 loss from phenobarbital pretreated rats was measured in the presence of oxygen and NADPH after 20 min. The essentials: as §1
The species named for test [3] is Rattus norvegicus. In words: Percentage cytochrome P-450 loss from phenobarbital pretreated rats was measured in the presence of the oxygen after 20 min.
The species entered for test [4] is Rattus norvegicus. The test is described as follows: Percentage cytochrome P-450 loss from phenobarbital pretreated rats was measured in the presence of the NADPH after 10 min; Not detectable.
The species entered for test [5] is Rattus norvegicus. The test is described as follows: Percentage cytochrome P-450 loss from phenobarbital pretreated rats was measured in the presence of the Ethchlorvynol after 30 min; Not detectable.
Test [6] is filed under the species Rattus norvegicus. In words: Cytochrome P-450 loss from phenobarbital pretreated rats was measured in the presence of oxygen and NADPH after 20 min. In short, it runs like this: (§2)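 This was a separate 20-min experiment using the standard microsomal mix at 37 °C: phenobarbital-induced rat microsomes at 1 mg/mL, 1 mM ethchlorvynol, 1 mM NADPH, EDTA and KCl in phosphate buffer pH 7.4. P-450 loss was measured spectroscopically and heme loss by the pyridine hemochromogen assay, both expressed in nmol. Values are the mean ± SD of three determinations.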

For test [7], the species on record is Rattus norvegicus. In words: Percentage cytochrome P-450 loss from phenobarbital pretreated rats was measured in the presence of the Ethchlorvynol after 20 min; Not detectable.
The species named for test [8] is Rattus norvegicus. In words: Heme loss from phenobarbital pretreated rats was measured in the presence of oxygen and NADPH after 20 min. The essentials: as §2
For test [9], the species on record is Rattus norvegicus. The test is described as follows: Percentage cytochrome P-450 loss from phenobarbital pretreated rats was measured in the presence of the NADPH after 30 min; Not detectable.
Test [10] is filed under the species Rattus norvegicus. The test is described as follows: Percentage cytochrome P-450 loss from phenobarbital pretreated rats was measured in the presence of the Ethchlorvynol after 10 min; Not detectable.
The species entered for test [11] is Rattus norvegicus. In words: Percentage cytochrome P-450 loss from phenobarbital pretreated rats was measured in the presence of the NADPH after 20 min; Not detectable.
Test [12] is filed under the species Rattus norvegicus. The test is described as follows: Percentage cytochrome P-450 loss from phenobarbital pretreated rats was measured in the presence of oxygen and NADPH after 30 min. In short, it runs like this: as §1

Consider `C#CC(O)(/C=C/Cl)CC` (configuration not stated) [ETHCHLORVYNOL], for which the Cytochrome loss is 30% in the test listed under Rattus norvegicus [1]; 35% in the test filed under Rattus norvegicus [2]; 4% in the test filed under Rattus norvegicus [3]; “Not detectable” in the test filed under Rattus norvegicus [4]; “Not detectable” in the test filed under Rattus norvegicus [5]; “Not detectable” in the test filed under Rattus norvegicus [7]. In addition, the Cytochrome loss result in the test filed under Rattus norvegicus [9] was “Not detectable”; in the test filed under Rattus norvegicus [10] it was “Not detectable”; in the test filed under Rattus norvegicus [11], “Not detectable”; in the test listed under Rattus norvegicus [12], 38%. Further, the P-450 loss in the test filed under Rattus norvegicus [6] is listed as 0.52 nM. For the same molecule, the Heme loss in the test filed under Rattus norvegicus [8] came to 0.32 nM.

For the origin of these results see ChEMBL document CHEMBL1121948, “Alkylation of the prosthetic heme in cytochrome P-450 during oxidative metabolism of the sedative-hypnotic ethchlorvynol” (1982).
